Shown are actives, neighbours in structure and some others; about 1.3% of the full set was active somewhere.
PME-1 primary = PME-1 inhibitors via competitive probe labeling, primary screen, biochemical, fluorescence polarization, FP-Rh probe, HTS; Protein phosphatase methylesterase 1 (Homo sapiens), Q9Y570; recombinant PME-1; inhibition, % at 5.9 µM; actives 0.53% (n = 320,000);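 active means inhibition above the campaign mean of all compounds plus 3 SD, cut at about 26% in these data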;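 further: competitive labeling of PME-1 active site by serine hydrolase directed probe; inhibitors block probe labeling so polarization falls and inhibition rises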
Target sequence (Q9Y570 whole entry, looked up): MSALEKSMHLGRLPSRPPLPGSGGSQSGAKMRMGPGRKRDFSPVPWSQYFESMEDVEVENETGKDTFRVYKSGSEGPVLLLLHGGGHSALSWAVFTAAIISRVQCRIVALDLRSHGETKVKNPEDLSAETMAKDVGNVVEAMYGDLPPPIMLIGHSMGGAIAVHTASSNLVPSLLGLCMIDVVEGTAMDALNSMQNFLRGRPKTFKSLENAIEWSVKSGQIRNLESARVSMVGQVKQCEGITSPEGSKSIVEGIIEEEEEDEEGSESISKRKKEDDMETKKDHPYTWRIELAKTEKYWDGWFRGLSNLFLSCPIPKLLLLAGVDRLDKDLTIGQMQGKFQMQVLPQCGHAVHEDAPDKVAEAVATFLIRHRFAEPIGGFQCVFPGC
Fam108B counter = mouse Fam108B serine hydrolase inhibitors, primary screen, counter-screen for RBBP9 inhibitor project, biochemical, fluorescence polarization | actives 0.33% (n = 300,000) | AID 1947, 2009 | inhibition, % at 9.51 µM | recombinant Fam108B, FP-Rh probe fluorescence polarization;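 active means inhibition above the screen mean inhibition plus 3 SD, computed separately per campaign, cut at about 18% in these data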;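 further: inhibitors lower polarization as less probe binds the enzyme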
PAD4 FP inh = human PAD4 inhibitors, primary screen, biochemical, fluorescence polarization, 1536-well format | recombinant PAD4, RCA probe fluorescence polarization | actives 0.41% (n = 330,000) | AID 485272, 2010 | inhibition, % at 6.36 µM;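 active means percent inhibition above a cutoff equal to the mean of all tested compounds plus 3 SD, cut at about 15% in these data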
RBBP9 inh = human RBBP9 inhibitors, primary screen, biochemical, fluorescence polarization, FP-Rh probe, HTS; Serine hydrolase RBBP9 (Homo sapiens), O75884; recombinant RBBP9; inhibition, % at 7.94 µM; actives 0.2% (n = 220,000); AID 1515, 2009;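 active means inhibition above the campaign mean of all tested compounds plus 3 SD, cut at about 14% in these data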
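Test system: recombinant human RBBP9; Timing: 30 min then 45 min, 25 °C; Detection: fluorescence polarization; Control set: RBBP9 with DMSO as uninhibited control, no-protein wells as full inhibition; Compound dosing: one concentration, 7.94 µM nominal, 0.794% DMSO; Probe or stimulus: FP-Rh activity-based probe, 375 nM before mixing.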
LYPLA1 inh = LYPLA1 inhibitors, primary screen, counter-screen for PME1 inhibitor project, biochemical, fluorescence polarization, FP-Rh probe ABPP; recombinant LYPLA1; inhibition, % at 5.9 µM; actives 0.16% (n = 320,000); Acyl-protein thioesterase 1 (Homo sapiens), O75608; AID 2174, 2009;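 active means inhibition above the mean of all tested compounds plus 3 SD, set per campaign, cut at about 14% in these data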;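 further: inhibitors block serine hydrolase probe labeling of LYPLA1 so polarization falls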
Target sequence (O75608 whole entry, looked up): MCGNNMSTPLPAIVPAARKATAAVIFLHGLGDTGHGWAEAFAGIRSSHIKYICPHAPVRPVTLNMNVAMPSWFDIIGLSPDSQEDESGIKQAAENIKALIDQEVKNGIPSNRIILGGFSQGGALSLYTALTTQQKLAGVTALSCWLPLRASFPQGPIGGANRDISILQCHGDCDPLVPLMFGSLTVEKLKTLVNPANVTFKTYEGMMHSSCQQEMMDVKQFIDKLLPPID
LYPLA2 inh = LYPLA2 inhibitors, primary screen, counter-screen for PME1 inhibitor project, biochemical, fluorescence polarization, FP-Rh probe ABPP | Acyl-protein thioesterase 2 (Homo sapiens), O95372 | actives 0.38% (n = 320,000) | inhibition, % at 5.9 µM | recombinant LYPLA2;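 active means inhibition above the screen-wide mean plus 3 SD, limit set per campaign, cut at about 26% in these data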
PAD4 confirm = human PAD4 inhibitors, confirmation, biochemical, fluorescence polarization; shares compounds with PAD4 FP inh; recombinant PAD4, RCA probe fluorescence polarization; inhibition, % at 6.36 µM; actives 28% (n = 1,200); AID 488796, 2010;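 active means mean inhibition across replicates above the hit cutoff set by the earlier primary screen, cut at about 15% in these data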;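 further: inhibitors block active-site labeling by the probe so polarization falls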
Hits are given with their value; 0 = inactive; - = not tested or not shown.

SMILES	PME-1 primary	Fam108B counter	PAD4 FP inh	RBBP9 inh	LYPLA1 inh	LYPLA2 inh	PAD4 confirm
Cc1ccccc1NC(=O)CSc1nnc(-c2ccco2)c(-c2ccco2)n1	0	0	0	0	0	0	-
CCOC(=O)C1CCN(CC(=O)Nc2cc(S(=O)(=O)N3CCOCC3)ccc2C)CC1	0	0	0	0	0	0	-
CC(=NC1CCCC1)c1c(C)[nH]n(-c2nc3ccccc3s2)c1=O	0	0	19.0	0	0	0	17.5
Cc1cc(C(F)(F)F)nc(SCc2ccc(C(=O)O)o2)n1	0	0	0	0	0	0	-
Cc1ccc(NC(=O)CSc2nncc3ccccc23)cc1	0	0	16	-	0	0	0
CC(C)(C)c1cc[n+](-c2[nH]c(=O)sc2/C=N/N=C(\[O-])c2cccnc2)cc1	0	0	0	-	0	0	-
Cc1cc(C)c(C)c(S(=O)(=O)N2CCC(C(=O)N3CCCC3)CC2)c1C	0	-	57.7	-	0	0	0
Cc1ccc(S(=O)(=O)N2CCCCC2)cc1NC(=O)c1cc(F)c(F)c(F)c1F	-	-	0	-	-	-	-
COc1cccc(NC(=O)c2ccccc2-c2ccccc2C(=O)O)c1	0	0	18	-	0	0	0
Oc1cccc(/C=N/NC(=S)Nc2cccnc2)c1O	0	0	0	0	0	0	-
O=C(COC(=O)CCSc1ccccc1Cl)NCc1ccco1	0	0	0	0	0	0	-
Nc1ccc(O)c([N+](=O)[O-])c1	0	-	0	-	0	0	-
O=C(OCn1ncc(Cl)c(Cl)c1=O)c1ccccc1Cl	0	0	27.7	0	0	0	28.8
CCc1c(C)sc(NC(=O)c2ccoc2C)c1C(N)=O	0	0	0	-	0	0	-
COc1ccc(CC(=O)N2CCN=C2SC)cc1	0	0	28	0	0	0	0
Cc1nnc(N/N=C/c2ccco2)n1N	0	0	23	0	0	0	0
O=C(NCCNC(=O)c1cc(OCC(F)(F)F)ccc1OCC(F)(F)F)Nc1ccc(Cl)cc1	0	0	0	0	0	0	-
O=C(Nc1ccc(Oc2cccnc2)cc1)C1CCN(Cc2ccc(F)cc2)CC1	0	0	0	-	0	0	-
CC(=O)N1CCN(c2ccc(NS(=O)(=O)c3ccc(C)cc3)cc2)CC1	0	0	24	-	0	0	0
COC(=O)c1cnn(-c2ccccc2)c1C(OC)OC	0	0	18	0	0	0	0
CCOc1ccc(-n2c(C)cc(/C=N/Nc3nc(C)cc(=O)[nH]3)c2C)cc1	0	0	0	0	0	0	-
NC(=O)c1ccc(-n2nnnc2SCC(=O)Nc2ccccc2-c2ccccc2)cc1	0	0	16.2	0	0	0	0
CC(=O)N1CCN(c2ccc(N)cc2)CC1	0	-	25	-	0	0	0
CCN(CC)S(=O)(=O)c1ccc2c(c1)c(=O)c(C(=O)N1CCN(c3ccccn3)CC1)cn2C	0	0	20.0	-	0	0	0
CCOc1ccc(NC(=O)CSc2nc3ccccc3nc2N2CCOCC2)cc1	0	0	0	-	0	0	-
SMILES	PME-1 primary	Fam108B counter	PAD4 FP inh	RBBP9 inh	LYPLA1 inh	LYPLA2 inh	PAD4 confirm
O=C1C(=O)N(c2ccc(O)cc2)C(c2ccccc2[N+](=O)[O-])/C1=C(\O)c1ccccc1 (stereo not drawn)	0	0	24	0	0	0	0
CC(=O)C1=C(c2ccccc2)N(C(C)=O)n2c(C)nnc2S1	0	0	68	0	0	0	59
Cn1c(SCC(=O)NCC2CCCO2)nc2c(c1=O)SCC2 (stereo not drawn)	0	0	0	-	0	0	-
CN(C(=S)Nc1ccc(Oc2ccccc2)cc1)c1ccc(O)cc1	0	0	25.4	0	0	0	0
C=CCSc1nc2sc(C)c(C)c2c(=O)n1CC=C	0	0	0	0	0	0	-
COc1cccc(/C=N/Nc2nnc(C)n2N)c1O	0	0	39	-	0	0	0
COc1ccc(C2=Nn3c(nnc3-c3cccnc3)SC2)cc1OC	0	0	22	-	0	0	0
CCOC(=O)c1nn(-c2ccc(OC)cc2)c(=O)c2c(N)scc12	0	0	0	0	0	0	-
O=c1oc(-c2ccccc2)nc2sc3c(c12)CCC3	0	0	0	0	0	0	-
C(=N\n1cnnc1)/c1ccc2c(c1)OCO2	0	0	0	0	0	0	-
CCCCC1=CC2=C(c3ccco3)C(=O)C(C)(OC(=O)c3ccc(OC)cc3)C(=O)C2=CN1CCc1ccccn1 (stereo not drawn)	0	0	28.3	-	0	0	0
COC(=O)CCCC1=CC2=CC(=O)C(C)(OC(=O)c3cccs3)C(=O)C2=CN1CCc1ccccn1 (stereo not drawn)	0	0	17.1	-	0	0	0
O=C(CSc1nncc2ccccc12)N1CCCCC1	0	0	17	0	0	0	0
COc1ccc(C(=O)Nc2nnc(Cc3ccc(OC)c(OC)c3)s2)c(OC)c1	0	0	22	-	0	0	32
Cn1c(-c2ccccc2)cc(=O)c2ccccc21	0	0	0	0	0	0	-
Oc1ccc(C=Nc2cccc3ncccc23)c(O)c1	0	0	16	0	0	0	0
CC1(NC(=O)Cc2csc(-c3cccc(Cl)c3)n2)CCS(=O)(=O)C1 (stereo not drawn)	0	-	21	-	0	0	0
CCOC(=O)C1=C(COC(=O)c2ccc([N+](=O)[O-])s2)NC(=O)NC1C (stereo not drawn)	-	-	26	-	-	-	17
CCOC(=O)CN(C(=O)COc1nc(-c2ccccc2)cc(C)c1C#N)c1ccccc1C	0	0	20	0	0	0	0
N#CC1(NC(=O)COC(=O)c2cc([N+](=O)[O-])ccc2N2CCOCC2)CCCCC1	0	0	0	-	0	0	-
NC(=O)c1sc2nc(-c3ccccc3)ccc2c1N	0	0	0	-	0	0	-
Cc1nc(NC(=O)c2ccccc2)sc1-c1csc(Nc2ccc(Cl)cc2)n1	0	0	0	0	0	0	-
